Assay outcomes (PubChem)
Shown are actives, neighbours in structure and some others; about 1.9% of the full set was active somewhere.
FID counter: compounds displacing fluorescent DNA intercalator, primary screen, artefact control for HCV NS3 helicase inhibitor project, biochemical, FID fluorescence; DNA fluorescent intercalator displacement; inhibition, % at 7.9 µM; 290,000 compounds, 0.17% hits; in the data active = inhibition above about 37%;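 note: 0% = vehicle and 100% = reference compound; higher means more ethidium bromide displaced from hairpin DNA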
core dimer inh: inhibitors of HCV core protein dimerization, primary screen, biochemical, TR-FRET, high-throughput. 300,000 compounds, 0.33% hits. inhibition, % at 5 µM. TR-FRET GST/Flag-core106 dimerization, 1536-well. AID 1899, 2009;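 active = inhibition above the mean of all tested compounds plus 3 SD, set per screening campaign, cut at about 45% in these data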
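Assay system: tagged HCV core106 pair (GST and Flag); medium: KF-containing HEPES buffer, pH 7.45, DTT, CHAPS, BSA; also added: Eu donor and XL665 acceptor anti-tag antibodies; dosing: 5 µM single dose; timing: compound-protein-antibody incubation 4 h at 22.5 °C; signal: TR-FRET 671 and 617 nm emission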
NS3 helicase inh: inhibitors of HCV NS3 helicase, primary screen, biochemical, Cy5 molecular beacon fluorescence; NS3 helicase DNA unwinding; inhibition, % at 10.9 µM; Hepatitis C virus NS3 helicase; 290,000 compounds, 0.56% hits;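 active = inhibition above the mean of all tested compounds plus 3 SD, set per campaign, cut at about 35% in these data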;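 note: 0% = DMSO wells and 100% = thioflavine S control wells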
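Control set: DMSO versus 110 µM thioflavine S; Material: NS3 helicase fragment of HCV; Measured by: Cy5 fluorescence at 0 and 60 min, beacon hairpin quenching; Read-out basis: percent inhibition from t60/t0 fluorescence ratio; Times: reaction time 60 min, 25 °C; Repeats: single replicate; Compound dosing: single dose, 10.9 µM nominal final, DMSO 0.8% final.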
GPR7 antag: GPR7 receptor antagonists, primary screen, cell-based, fluorescence, single concentration; Neuropeptides B/W receptor type 1 (Homo sapiens), P48145; GPR7-expressing cells, fluorescence antagonist assay; inhibition, % at 4.4 µM; 290,000 compounds, 1.1% hits; AID 1861, 2009; in the data active = inhibition above about 16%, passing the limit was not always enough;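 note: cells stimulated with the agonist NPW; 0% = agonist with vehicle and 100% = vehicle without agonist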
p-CIP stab down: p/CIP-EGFP fusion destabilizers, primary screen, fluorescence, F442A cells; Q05BA5; 290,000 compounds, 0.01% hits; decrease of EGFP signal, % at 10 µM; 16 h;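 active = EGFP signal decrease of at least 30% at 10 µM or well 3 SD below plate mean, unless failing retest; inactive = the rest, including hits failing retest or dose response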
GPR7 antag cf: GPR7 receptor antagonists, confirmation, cell-based, fluorescence, single concentration | 2,400 compounds, 52% hits | GPR7-expressing cells, calcium fluorescence antagonist mode | inhibition, % at 4.4 µM | AID 1952, 2009 | shares compounds with GPR7 antag; in the data active = inhibition above about 24%;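 note: stimulated with the GPR7 agonist NPW; 0% = agonist plus vehicle and 100% = vehicle alone without agonist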
MCHR1 antag: MCHR1 antagonists in cells, counter-screen for GPR7 antagonist project, cell-based, fluorescence, human; shares compounds with GPR7 antag; MCHR1-expressing cells, fluorescence antagonist assay; inhibition, % at 4.4 µM; 2,400 compounds, 62% hits; in the data active = inhibition above about 22%;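 note: 0% = vehicle with agonist and 100% = vehicle without agonist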
* marks the source's active call; other numbers are inactive results; x = no result given.

SMILES	FID counter	core dimer inh	NS3 helicase inh	GPR7 antag	p-CIP stab down	GPR7 antag cf	MCHR1 antag
O=C(C1CCCCC1)N1CCN=C1SCc1cccc([N+](=O)[O-])c1	1	-2	1	48*	3	11	12
CC(=O)c1ccc(OCCCC(=O)Nc2cccc(-c3nn[nH]n3)c2)cc1	-18	0	10	14	6	x	x
CCCCOc1ccc(C2/C(=C(\O)c3ccc4c(c3)OCCO4)C(=O)C(=O)N2CCCN2CCOCC2)cc1 (configuration not stated)	-42	13	3	4	-4	x	x
CCCOc1ccc(NC(=O)CC2C(=O)N(CC)C(=S)N2CCCN2CCN(Cc3ccccc3)CC2)cc1 (configuration not stated)	29	-6	-86	9	14	x	x
CCc1ccc(NC(=O)c2ccc3c(=O)n4c(nc3c2)CCCCC4)cc1	-10	1	5	-11	-20	x	x
COc1ccc(CCN2CC(C(=O)NC3CCCCC3)CC2=O)cc1OC (configuration not stated)	-15	5	9	-4	10	x	x
CCNC(=O)NC(=O)C(C)OC(=O)c1oc2ccc(OC)cc2c1C (configuration not stated)	-2	8	1	38*	-8	8	15
CCOc1ncccc1C(=O)N1CCN(c2cccc(C)c2C)CC1	-38	x	0	28*	-9	20	34*
NS(=O)(=O)c1ccc(CCNC(=O)COC(=O)/C=C/c2ccc(Cl)cc2)cc1	-21	2	19	2	3	x	x
